Experimental data taken from ChEMBL document CHEMBL1157219, “Chalcones and other compounds from the exudates of Angelica keiskei and their cancer chemopreventive effects” (J Nat Prod, 2006).

Key:
[1] = Scavenging activity against (+/-)-(E)-methyl-2-[(E)-hydroxyimino]-5-nitro-6-methoxy-3-hexemide-induced NO generation in human Chang liver cells; format: functional
Summary of the method: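 Human Chang liver cells (5 × 10^5/mL) were cultured in MEM Eagle medium for 3 days. Samples (350 nmol) were added 1 min before NOR 1 (350 nmol), then incubated 1 h in a CO2 incubator. Transformed cells were counted under light microscopy (×100, >250 cells). The inhibitory ratio is transformed % with NOR 1 alone divided by transformed % with NOR 1 plus sample, with NOR 1 taken as 1.0.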

[2] = system: Raji; assay: Inhibition of TPA-induced EBV-early antigen activation in human Raji cells at 10 molar ratio relative to TPA; format: cell-based; parameters: scale not given: the % may be the effect or the level left; details: human gammaherpesvirus 4
[3] = Inhibition of TPA-induced EBV-early antigen activation in human Raji cells; format: cell-based, human gammaherpesvirus 4
Summary of the method: (§1)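 Raji cells incubated 48 h at 37 °C in medium with n-butyric acid (4 mM), TPA (32 pmol) and test compound at molar ratios to TPA (1000, 500, 100). Smears were stained for EBV-EA by indirect immunofluorescence. Induction is given as % of TPA-alone control (100%).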

[4] = system: Raji; assay: Inhibition of TPA-induced EBV-early antigen activation in human Raji cells at 100 molar ratio relative to TPA; format: cell-based; parameters: scale not given: the % may be the effect or the level left; details: human gammaherpesvirus 4; summary of the method: as §1
[5] = system: Raji; assay: Inhibition of TPA-induced EBV-early antigen activation in human Raji cells at 1000 molar ratio relative to TPA; format: cell-based; parameters: scale not given: the % may be the effect or the level left; details: human gammaherpesvirus 4; summary of the method: as §1
[6] = system: Raji; assay: Inhibition of TPA-induced EBV-early antigen activation in human Raji cells at 500 molar ratio relative to TPA; format: cell-based; parameters: scale not given: the % may be the effect or the level left; details: human gammaherpesvirus 4; summary of the method: as §1
[7] = Cytotoxicity against human Raji cells assessed as cell viability at 1000 molar ratio; format: cell-based; details: read-out: Activity
Summary of the method: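 Raji cell viability was recorded as a percentage in the EBV-EA setup: 48 h at 37 °C with n-butyric acid (4 mM), TPA (32 pmol) and compound at 32 nmol (1000:1 molar ratio to TPA).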

[8] = organism: Mus musculus; assay: Inhibition of tumor promotion in mouse assessed as papilloma bearing mouse after 10 weeks; format: functional
Summary of the method: (§2)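 Two-stage mouse skin carcinogenesis using DMBA and TPA as promoter. Groups were 15 mice housed five per cage with water ad libitum. The percentage of papilloma-bearing mice was scored at 10 and 20 weeks of promotion in treated versus untreated groups.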

[9] = organism: Mus musculus; assay: Inhibition of tumor promotion in mouse assessed as papilloma bearing mouse after 20 weeks; format: functional; summary of the method: as §2

Row | IC50 [3] [molar ratio] | SMILES | Ratio [1] | Activity [2] [%] | Activity [4] [%] | Activity [5] [%] | Activity [6] [%] | viability at 1000 molar ratio [7] [%] | inhibition (INH) [8] [%] | inhibition (INH) [9] [%]
1 | 264 | CC(C)=CCCC(C)(O)CCc1c(O)ccc(C(=O)/C=C/c2ccc(O)cc2)c1O (stereo not given) [XANTHOANGELOL J] | 2.4 | 90.2 | 66.8 | 0 | 12.5 | 70 | – | –
2 | 273 | CC(C)=CCCC1(C)CCc2c(O)ccc(C(=O)/C=C/c3ccc(O)cc3)c2O1 (stereo not given) | 2.4 | 87.3 | 64.7 | 0 | 20.3 | 70 | – | –
3 | 583 | CC1(C)CCc2c(ccc(C(=O)/C=C/c3ccc(O)cc3)c2O)O1 [DORSMANNIN A] | 1.9 | 100 | 86 | 34.2 | 61.7 | 60 | – | –
4 | 578 | COc1ccc(C(=O)/C=C/c2ccc(O)cc2)c2c1CCC(C)(C)O2 [DEOXYXANTHOANGELOL H] | 1.5 | 100 | 85.2 | 32.1 | 60.5 | 60 | – | –
5 | 320 | CC(C)=CCc1c(O)ccc(C(=O)/C=C/c2ccc(O)cc2)c1O [ISOBAVACHALCONE] | 2 | 98.4 | 63 | 0 | 26.3 | 60 | 20 | 80
6 | 230 | COc1cc(O)c2c(c1CC=C(C)C)O[C@H](c1ccc(O)cc1)CC2=O [MUNDULEAFLAVANONE B] | 2.3 | 90.3 | 66.7 | 0 | 24.9 | 70 | – | –
7 | 572 | CC1(C)[C@@H](O[C@H]2O[C@H](C(=O)O)[C@@H](O)[C@H](O)[C@H]2O[C@@H]2O[C@H](C(=O)O)[C@@H](O)[C@H](O)[C@H]2O)CC[C@]2(C)[C@H]3C(=O)C=C4[C@@H]5C[C@@](C)(C(=O)O)CC[C@]5(C)CC[C@@]4(C)[C@]3(C)CC[C@@H]12 [GLYCYRRHIZIN] | 2.2 | 100 | 83.3 | 27.4 | 63.3 | > 80 | – | –
8 | 482 | CC1=C(/C=C/C(C)=C/C=C/C(C)=C/C(=O)O)C(C)(C)CCC1 [TRETINOIN] | – | 100 | 76.3 | 15.3 | 49.3 | 60 | – | –
9 | 563 | COc1ccc(C(=O)CCc2ccc(O)cc2)c2c1CCC(C)(C)O2 [DEOXYDIHYDROXANTHOANGELOL H] | 1.6 | 100 | 81.6 | 27.4 | 56.7 | 60 | – | –
10 | 490 | COc1c2occc2cc2ccc(=O)oc12 [METHOXSALEN] | 1.3 | 100 | 83.1 | 14.2 | 55.2 | 60 | – | –
11 | 215 | CC(C)=CCC/C(C)=C/Cc1c(O)cc(O)c2c1O[C@H](c1ccc(O)cc1)CC2=O [SOPHORAFLAVANONE A] | 2.1 | 89.3 | 56.4 | 0 | 18.5 | 70 | – | –
12 | 290 | CC(C)=CCc1c(O)ccc2ccc(=O)oc12 [OSTHENOL] | 2 | 90.6 | 69.8 | 0 | 30.1 | 70 | – | –
13 | 486 | COc1c2ccoc2c(OC)c2oc(=O)ccc12 [ISOPIMPINELLIN] | 1.4 | 100 | 81.5 | 12.1 | 57.4 | 60 | – | –
14 | – | CC1(C)N([O])C(c2ccc(C(=O)O)cc2)=[N+]([O-])C1(C)C | 8 | – | – | – | – | – | – | –

Row | SMILES | IC50 [3] [molar ratio] | Ratio [1] | Activity [2] [%] | Activity [4] [%] | Activity [5] [%] | Activity [6] [%] | viability at 1000 molar ratio [7] [%] | inhibition (INH) [8] [%] | inhibition (INH) [9] [%]
15 | C=C[C@@H](O)C#CC#C[C@@H](O)/C=C\CCCCCCCCOC(C)=O | 511 | 1.2 | 100 | 81.4 | 18.7 | 53.1 | 60 | – | –
